The record followed here is ChEMBL document CHEMBL3621151, “Orally bioavailable Syk inhibitors with activity in a rat PK/PD model” (Bioorg Med Chem Lett, 2015).

Data set [1] concerns the target T1, Tyrosine-protein kinase SYK (Homo sapiens, UniProt P43405).
Data set [2] deals with T1, Tyrosine-protein kinase SYK. Description: Inhibition of Syk in anti-igM stimulated human Ramos B cells assessed as phospho-BLNK level preincubated for 30 mins followed by anti-IgM stimulation measured after 15 mins by flow cytometric analysis. Format: cell-based. A general note: Flow cytometry measures light scatter and fluorescence of single cells or particles in a stream.

For data set [3] the target is unchanged. Description: Inhibition of Syk in anti-CD32 stimulated CD14+ human monocytes in presence of 90% human blood assessed as phospho-SLP76 level preincubated for 30 mins followed by anti-CD32 stimulation measured after 5 mins by flow cytometric analysis.
A short description of data set [4]: Mean residence time in Sprague-Dawley rat at 1 mg/kg, iv and 3 mg/kg, po administered as cassette dosing. The settings on record: in vivo. It is filed as ADME, organism-based. Put shortly: (§1)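 Cassette dosing in Sprague Dawley rats: iv 1 mg/kg in NMP/PEG200 (3:7) and po 3 mg/kg in CMC/water/Tween (0.5:99:0.5). Dose-normalized values are marked as such.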
Data set [5] relates to Rattus norvegicus. Description: Dose normalized Cmax in Sprague-Dawley rat at 1 mg/kg, iv and 3 mg/kg, po administered as cassette dosing. It is filed as ADME, organism-based. The settings on record: in vivo. Put shortly: as §1
Data set [6] relates to Liver microsome. Put plainly: Drug metabolism in rat liver microsomes assessed as pyrazole hydroxylation. It is filed as ADME. On the technique in general: Liver microsomes are vesicles of endoplasmic reticulum, rich in cytochrome P450 enzymes.
Data set [7] concerns Liver microsome. Description: Drug metabolism in rat liver microsomes assessed as pyrazole N-demethylation. It is filed as ADME.
In data set [8] the test system is Liver microsome. Put plainly: Drug metabolism in rat liver microsomes assessed as lactam hydroxylation. It is filed as ADME.
The subject of data set [9] is Liver microsome. Description: Drug metabolism in human liver microsomes assessed as pyrazole hydroxylation. Format: ADME.
Data set [10] deals with Liver microsome. Put plainly: Drug metabolism in human liver microsomes assessed as pyrazole N-demethylation. Format: ADME.
The test system of data set [11] is Liver microsome. Put plainly: Drug metabolism in human liver microsomes assessed as lactam hydroxylation. It is filed as ADME.
Data set [12] addresses T2, Aurora kinase A (Homo sapiens, UniProt O14965).
T2 sequence (O14965 whole entry): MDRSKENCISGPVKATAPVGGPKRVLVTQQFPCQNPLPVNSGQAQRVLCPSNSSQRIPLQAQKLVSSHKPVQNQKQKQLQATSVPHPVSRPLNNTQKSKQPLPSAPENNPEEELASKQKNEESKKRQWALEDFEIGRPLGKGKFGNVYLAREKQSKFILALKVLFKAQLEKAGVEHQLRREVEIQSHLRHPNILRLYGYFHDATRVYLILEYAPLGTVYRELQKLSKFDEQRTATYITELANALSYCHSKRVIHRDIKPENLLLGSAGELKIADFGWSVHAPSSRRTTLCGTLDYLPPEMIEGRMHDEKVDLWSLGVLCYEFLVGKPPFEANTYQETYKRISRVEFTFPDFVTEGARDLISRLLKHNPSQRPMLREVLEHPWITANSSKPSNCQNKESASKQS
Description: Inhibition of aurora A kinase (unknown origin) by enzymatic assay.

Data set [13] is described as follows: Clearance in Sprague-Dawley rat at 1 mg/kg, iv and 3 mg/kg, po administered as cassette dosing. Format: ADME, organism-based. The settings on record: in vivo. In outline:
as §1

Data set [14] is described as follows: Volume of distribution at steady state in Sprague-Dawley rat at 1 mg/kg, iv and 3 mg/kg, po administered as cassette dosing. To be noted: in vivo, read-out: Vdss. It is filed as ADME, organism-based. Put shortly:
as §1

The test system of data set [15] is Rattus norvegicus. Description: Dose normalized AUC in Sprague-Dawley rat at 3 mg/kg, po administered as cassette dosing. It is filed as ADME, organism-based. To be noted: in vivo. In outline: as §1
Data set [16] can be described thus: Oral bioavailability in Sprague-Dawley rat at 3 mg/kg administered as cassette dosing. It is filed as ADME, organism-based. To be noted: in vivo. In outline: as §1
Data set [17] can be described thus: Solubility in pH 6.8 solution. Format: physicochemical.
Data set [18] in a line: Protein binding in human. Format: ADME, organism-based. To be noted: plasma, read-out: PB (converted).
Data set [19] can be described thus: Half life in rat liver microsomes. It is filed as ADME.
Data set [20] deals with T3, Voltage-gated inwardly rectifying potassium channel KCNH2 (Homo sapiens, UniProt Q12809). Description: Inhibition of human ERG by automated patch clamp assay. Background: The patch-clamp technique gives a direct electrical read-out from membranes.
Data set [21] addresses T3, Voltage-gated inwardly rectifying potassium channel KCNH2. Description: Inhibition of human ERG at 30 uM by manual patch clamp assay.
Data set [22] has as its system Blood. Description: Drug level in rat blood at 1 mg/kg, iv. Format: ADME, organism-based. The settings on record: in vivo. In outline: (§2)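 Rats received a single iv dose of 1 mg/kg. Compound concentrations were measured in blood, liver and kidney and expressed as ng/g.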
Data set [23] concerns Liver. Description: Drug level in rat liver at 1 mg/kg, iv. It is filed as ADME, organism-based. To be noted: in vivo. Put shortly: as §2
In data set [24] the test system is Kidney. Put plainly: Drug level in rat kidney at 1 mg/kg, iv. Format: ADME, organism-based. The settings on record: in vivo. In outline:
as §2

Data set [25] is described as follows: Ratio of drug level in liver to blood in rat at 1 mg/kg, iv. Format: ADME, organism-based. Put shortly: (§3)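 Rats received a single 1 mg/kg iv dose. Compound levels were then measured in blood, liver and kidney and expressed as ng/g of matrix. The ratio is tissue level over blood level.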
A short description of data set [26]: Ratio of drug level in kidney to blood in rat at 1 mg/kg, iv. It is filed as ADME, organism-based. In outline:
as §3

pIC50: −log10 of the molar value.

T3 sequence (Q12809 whole entry): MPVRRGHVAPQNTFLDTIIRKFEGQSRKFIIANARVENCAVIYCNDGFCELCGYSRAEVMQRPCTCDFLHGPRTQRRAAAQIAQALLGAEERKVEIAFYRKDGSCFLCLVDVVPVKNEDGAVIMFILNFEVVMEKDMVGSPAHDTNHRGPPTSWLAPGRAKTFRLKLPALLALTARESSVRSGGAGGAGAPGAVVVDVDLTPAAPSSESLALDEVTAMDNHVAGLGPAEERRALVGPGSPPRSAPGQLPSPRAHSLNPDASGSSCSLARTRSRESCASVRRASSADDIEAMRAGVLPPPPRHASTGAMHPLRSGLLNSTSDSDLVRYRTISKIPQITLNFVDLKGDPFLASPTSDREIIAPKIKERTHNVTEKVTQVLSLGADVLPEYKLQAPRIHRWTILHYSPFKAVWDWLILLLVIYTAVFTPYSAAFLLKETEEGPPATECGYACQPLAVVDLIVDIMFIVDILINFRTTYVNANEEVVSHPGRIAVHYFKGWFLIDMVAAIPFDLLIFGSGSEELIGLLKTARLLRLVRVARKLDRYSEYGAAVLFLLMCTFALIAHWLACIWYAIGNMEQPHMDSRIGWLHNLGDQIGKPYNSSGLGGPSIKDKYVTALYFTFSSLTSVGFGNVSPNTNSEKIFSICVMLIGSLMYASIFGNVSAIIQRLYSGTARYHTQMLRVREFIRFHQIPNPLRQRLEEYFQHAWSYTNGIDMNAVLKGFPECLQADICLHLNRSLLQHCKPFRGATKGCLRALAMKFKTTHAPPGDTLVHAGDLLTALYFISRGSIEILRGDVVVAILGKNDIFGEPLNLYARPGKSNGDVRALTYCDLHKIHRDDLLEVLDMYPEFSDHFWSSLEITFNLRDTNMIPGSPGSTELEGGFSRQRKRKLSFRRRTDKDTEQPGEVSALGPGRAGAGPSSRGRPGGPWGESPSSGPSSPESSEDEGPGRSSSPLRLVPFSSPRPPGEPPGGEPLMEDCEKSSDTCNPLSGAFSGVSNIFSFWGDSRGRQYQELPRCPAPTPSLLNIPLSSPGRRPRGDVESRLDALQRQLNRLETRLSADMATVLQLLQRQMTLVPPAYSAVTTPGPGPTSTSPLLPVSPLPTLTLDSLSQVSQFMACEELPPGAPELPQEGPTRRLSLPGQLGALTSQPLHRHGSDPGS

Take `C[C@@H](Oc1cc(-c2cnn(C(F)F)c2)cc2nscc12)[C@H]1CNC(=O)O1`: the pIC50 – broadly, the negative decadic logarithm of the IC50, by convention in mol/L – in [1] is 7.80; in data set [2], 6.48; in data set [3], 6.71. In addition, the MRT – broadly, the average time that molecules of a dose stay in the body – in data set [4] stood at 168 min. The same compound showed a Cmax/dose in [5] of 614 nM.

Consider `C[C@@H](Oc1cc(-c2cnn(C(F)F)c2)cc2nscc12)[C@H]1CNC(=O)C1`, for which the pIC50 is 7.24 in [1], 6.47 in data set [2] and 5.99 in data set [3]. Besides, the MRT in data set [4] came out at 156 min. Besides, the Cmax/dose in data set [5] was determined as 263 nM.

On to `C[C@@H](Oc1cc(-c2cnn(C(F)F)c2)cc2ncsc12)[C@H]1CNC(=O)O1`, for which the pIC50 in data set [1] is 8.05; in [2], 6.97; in data set [3], 6.64. This compound also returned an MRT in [4] of 282 min. Moreover, in data set [5], the Cmax/dose is on record as 803 nM.

Take `C[C@@H](Oc1nc(-c2cnn(C)c2)cc2ncsc12)[C@H]1CNC(=O)C1`: the pIC50 in data set [1] is 7.59; in [2], 6.55; in data set [3], 6.27. In [4], this compound came in with an MRT of 42 min. The Cmax/dose in data set [5] came to 103 nM.

In the case of `CN(C)c1ccc(-c2cc3ncccc3c(NCCCN)n2)cc1`, the Drug metabolism result in data set [6], in data set [7], in data set [8], in [9], in data set [10] and in data set [11] was “metabolite_detected” throughout.

Regarding `C[C@@H](Oc1nc(-c2cnn(C)c2)cc2nscc12)[C@H]1CNC(=O)C1`, the negative logarithm of the IC50 (pIC50) was 6.10 in data set [12], 7.40 in data set [1], 6.61 in data set [2] and 6.54 in data set [3]. Also, the clearance in data set [13] was 86 mL/min/kg. In addition, in data set [14], the Vd is 2.4 L/kg. The MRT in data set [4] amounted to 30 min. Besides, in data set [15], the AUC/dose is 577 nM.hr/(mg/kg). Besides, the bioavailability (as a rule, the share of a dose that reaches the circulation, judged against a reference dose that is usually intravenous) in data set [16] worked out at 27%. In addition, in data set [5], the Cmax/dose was determined as 109 nM. Besides, the solubility – broadly, the concentration that dissolves in the medium under given conditions – in data set [17] was greater than 1000 µM. In data set [18], the fraction unbound is 0.2. Further, the half-life – broadly, the time needed for the level to fall by half in the phase considered – in data set [19] was 34 min. The Drug metabolism result in data set [6], in [7], in data set [8], in data set [9], in data set [10] and in data set [11] was “metabolite_detected” each time.

`C[C@@H](Oc1cc(-c2cnn(C)c2)cc2nscc12)[C@H]1CNC(=O)O1` showed a pIC50 in data set [12] of no less than 7.00. Also, the clearance in [13] is 12 mL/min/kg. The Vd in data set [14] worked out at 1.5 L/kg. In data set [4], this compound displayed an MRT of 120 min. Besides, in data set [16], the bioavailability is 100%. Further, the Cmax/dose in data set [5] was 477 nM. Further, the Drug metabolism result in [6], in data set [7], in data set [8], in [9], in [10] and in data set [11] was “metabolite_detected” each time.

Take `C[C@@H](Oc1cc(-c2cnn(C)c2)cc2nscc12)[C@H]1CNC(=O)C1`: the pIC50 in data set [12] is 6.24; in data set [1] it was 7.34; in [2], 6.79; in data set [3], 6.53. Besides, the clearance in data set [13] was 45 mL/min/kg. The Vd in data set [14] was 2.4 L/kg. This compound also gave an MRT in data set [4] of 54 min. Also, the AUC/dose in [15] was 1056 nM.hr/(mg/kg). In addition, in data set [16], the bioavailability was 30%. The Cmax/dose in data set [5] is 94 nM. For the same compound, the solubility in [17] was greater than 1000 µM. The fraction unbound in [18] was 0.2. The compound also yielded a half-life in [19] of 34 min. Also, the Drug metabolism entry in data set [6], in data set [7], in data set [8], in data set [9], in data set [10] and in data set [11] was “metabolite_detected” each time.

In the case of `C[C@@H](Oc1cc(-c2cnn(C)c2)cc2ncsc12)[C@H]1CNC(=O)C1`, the pIC50 was 7.48 in data set [1], 7.05 in data set [2] and 6.73 in data set [3].

With `COc1ccc(-c2cc3ncsc3c(O[C@H](C)[C@H]3CNC(=O)C3)n2)cc1OC`, the pIC50 in data set [12] is no less than 7.00; in data set [1], 8.30; in data set [2], 6.88; in data set [3], 6.29. Further, the clearance in data set [13] amounted to 53 mL/min/kg. Moreover, in data set [14], the Vd worked out at 1.2 L/kg. This compound gave an MRT in data set [4] of 24 min. For the same compound, in data set [15], the AUC/dose is reported as 858 nM.hr/(mg/kg). The compound further gave a bioavailability in data set [16] of 35%. The compound further registered a Cmax/dose in data set [5] of 178 nM. Moreover, the Drug metabolism entry in [6], in data set [7], in [8], in data set [9], in data set [10] and in data set [11] was “metabolite_detected” throughout.

In the case of `NC(=O)c1nnc(N[C@@H]2CCCC[C@@H]2N)nc1Nc1cccc2cc[nH]c12`, the pIC50 in [20] is 4.55. The “inhibition (INH)” value in data set [21] is reported as “Not Active”. The Drug uptake in [22] is on record as 41 ng/g; in [23], 9175 ng/g; in data set [24], 3866 ng/g. Also, the Kp in data set [25] and in data set [26] was 100 throughout. This compound registered a Cmax/dose in data set [5] of 80 nM.
